Source: ChEMBL document CHEMBL1150282, “Synthesis and biological evaluation of pyridazinone analogues as potential cardiac positron emission tomography tracers” (J Med Chem, 2008)
One block for each compound: values may come before it.

What was measured:
Liver [1] = test: Biodistribution in Sprague-Dawley rat liver at 15 uCi, iv after 30 mins; type: ADME, organism-based; conditions: in vivo, 0.5 h
How it was run: (§1)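 Male Sprague–Dawley rats (300–400 g) anesthetized with sodium pentobarbital 50 mg/kg ip; left femoral vein cannulated; about 15 µCi radiotracer in 0.3 mL 10% ethanol saline given iv. Killed in CO₂ at 30 or 120 min (n = 3 per time point); tissues weighed and gamma-counted. Counts decay-corrected, net dose from syringe and catheter residues subtracted; expressed as %ID/g ± SD.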

[2] = Ratio of drug uptake in heart to lung of Sprague-Dawley rat at 15 uCi, iv after30 mins; type: ADME, organism-based; conditions: in vivo, 0.5 h
How it was run: (§2)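 Same rat protocol: pentobarbital-anesthetized male SD rats (300–400 g), about 15 µCi iv in 10% ethanol saline via femoral vein, three animals per point, gamma counting of weighed tissues with decay correction. Ratios formed from heart %ID/g over blood, lung, liver or femur %ID/g at 30 min post injection.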

[3] = Ratio of drug uptake in heart to femur of Sprague-Dawley rat at 15 uCi, iv after30 mins; type: ADME, organism-based; conditions: in vivo, 0.5 h; how it was run: as §2
Femur [4] = test: Biodistribution in Sprague-Dawley rat femur at 15 uCi, iv after 120 mins; type: ADME, organism-based; conditions: in vivo, 2 h; how it was run: as §1
Blood [5] = test: Biodistribution in Sprague-Dawley rat blood at 15 uCi, iv after 120 mins; type: ADME, organism-based; conditions: in vivo, 2 h; how it was run: as §1
[6] = Ratio of drug uptake in heart to blood of Sprague-Dawley rat at 15 uCi, iv after 30 mins; type: ADME, organism-based; conditions: heart and blood (heart-to-blood ratio), read-out: Activity; how it was run: as §2
Femur [7] = test: Biodistribution in Sprague-Dawley rat femur at 15 uCi, iv after 30 mins; type: ADME, organism-based; conditions: in vivo, 0.5 h; how it was run: as §1
Lung [8] = test: Biodistribution in Sprague-Dawley rat lung at 15 uCi, iv after 30 mins; type: ADME, organism-based; conditions: in vivo, 0.5 h; how it was run: as §1
Lung [9] = test: Biodistribution in Sprague-Dawley rat lung at 15 uCi, iv after 120 mins; type: ADME, organism-based; conditions: in vivo, 2 h; how it was run: as §1
[10] = Inhibition of mitochondrial complex 1 in bovine heart mitochondria assessed as effect on rate of NADH oxidation; set-up: species or system Bos taurus
How it was run: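 Bovine heart submitochondrial particles (45 µg/mL final) in 50 mM K₂HPO₄ pH 7.4 with 0.4 µM antimycin A and 2 mM KCN. Inhibitor at varying concentrations preincubated 4 min, then 100 µM decyl ubiquinone and 50 µM NADH added. NADH oxidation followed at 340 nm, 37 °C, 120 s; IC50 is concentration giving 50% inhibition.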

Blood [11] = test: Biodistribution in Sprague-Dawley rat blood at 15 uCi, iv after 30 mins; type: ADME, organism-based; conditions: in vivo, 0.5 h; how it was run: as §1
Heart [12] = test: Biodistribution in Sprague-Dawley rat heart at 15 uCi, iv after 30 mins; type: ADME, organism-based; conditions: in vivo, 0.5 h; how it was run: as §1
Heart [13] = test: Biodistribution in Sprague-Dawley rat heart at 15 uCi, iv after 120 mins; type: ADME, organism-based; conditions: in vivo, 2 h; how it was run: as §1
[14] = Ratio of drug uptake in heart to liver of Sprague-Dawley rat at 15 uCi, iv after30 mins; type: ADME, organism-based; conditions: in vivo, 0.5 h; how it was run: as §2
Liver [15] = test: Biodistribution in Sprague-Dawley rat liver at 15 uCi, iv after 120 mins; type: ADME, organism-based; conditions: in vivo, 2 h; how it was run: as §1

- Drug uptake (Liver [1]): 0.98 % ID/g
- Activity [2]: 1.37
- Activity [3]: 0.89
- Drug uptake (Femur [4]): 3 % ID/g
- Drug uptake (Blood [5]): 0.06 % ID/g
- Kp at 0.5 h [6]: 6.05
- Drug uptake (Femur [7]): 1.23 % ID/g
- Drug uptake (Lung [8]): 0.79 % ID/g
- Drug uptake (Lung [9]): 0.22 % ID/g
- Drug uptake (Blood [11]): 0.18 % ID/g
- Drug uptake (Heart [12]): 1.05 % ID/g
- Drug uptake (Heart [13]): 1.24 % ID/g
- Activity [14]: 1.11
- Drug uptake (Liver [15]): 0.39 % ID/g
Structure (SMILES): CCC(CF)Oc1ccc(COc2cnn(C(C)(C)C)c(=O)c2Cl)cc1 (stereo not drawn)
- IC50 [10]: 16 nM

Structure (SMILES): CC(C)(C)c1ccc(CCOc2ncnc3ccccc23)cc1 [FENAZAQUIN]
- IC50 [10]: 90 nM

Structure (SMILES): CCCCOc1ccc(COc2cnn(C(C)(C)C)c(=O)c2Cl)cc1
- IC50 [10]: 27 nM

Structure (SMILES): CCCCCCCCCCSC1N=CN(C(C)(C)C)C(=O)C1Cl (stereo not drawn)
- IC50 [10]: > 4000 nM

- Drug uptake (Liver [1]): 0.64 % ID/g
- Activity [2]: 7.33
- Activity [3]: 4.6
- Drug uptake (Femur [4]): 0.78 % ID/g
- Drug uptake (Blood [5]): 0.1 % ID/g
- Kp at 0.5 h [6]: 12.7
- Drug uptake (Femur [7]): 0.23 % ID/g
- Drug uptake (Lung [8]): 0.15 % ID/g
- Drug uptake (Lung [9]): 0.13 % ID/g
- Drug uptake (Blood [11]): 0.08 % ID/g
- Drug uptake (Heart [12]): 1.09 % ID/g
- Drug uptake (Heart [13]): 1.6 % ID/g
- Activity [14]: 1.7
- Drug uptake (Liver [15]): 0.44 % ID/g
Structure (SMILES): [2H]C([2H])(Oc1cnn(C(C)(C)C)c(=O)c1Cl)c1ccc(COC([2H])([2H])C([2H])([2H])F)cc1
- IC50 [10]: 28 nM

- Drug uptake (Liver [1]): 1.25 % ID/g
- Activity [2]: 16.05
- Activity [3]: 7.51
- Drug uptake (Femur [4]): 0.75 % ID/g
- Drug uptake (Blood [5]): 0.19 % ID/g
- Kp at 0.5 h [6]: 30
- Drug uptake (Femur [7]): 0.45 % ID/g
- Drug uptake (Lung [8]): 0.21 % ID/g
- Drug uptake (Lung [9]): 0.28 % ID/g
- Drug uptake (Blood [11]): 0.11 % ID/g
- Drug uptake (Heart [12]): 3.41 % ID/g
- Drug uptake (Heart [13]): 3.47 % ID/g
- Activity [14]: 2.74
- Drug uptake (Liver [15]): 0.55 % ID/g
Structure (SMILES): CC(C)(C)n1ncc(OCc2ccc(COCCF)cc2)c(Cl)c1=O [FLURPIRIDAZ]
- IC50 [10]: 11 nM

Structure (SMILES): CC(C)(C)c1ccc(CNc2cnn(C(C)(C)C)c(=O)c2Cl)cc1
- IC50 [10]: 4000 nM

- Drug uptake (Liver [1]): 2.03 % ID/g
- Activity [2]: 14.93
- Activity [3]: 6.84
- Drug uptake (Femur [4]): 1.16 % ID/g
- Drug uptake (Blood [5]): 0.04 % ID/g
- Kp at 0.5 h [6]: 60.7
- Drug uptake (Femur [7]): 0.43 % ID/g
- Drug uptake (Lung [8]): 0.01 % ID/g
- Drug uptake (Lung [9]): 0.18 % ID/g
- Drug uptake (Blood [11]): 0.11 % ID/g
- Drug uptake (Heart [12]): 2.94 % ID/g
- Drug uptake (Heart [13]): 2.99 % ID/g
- Activity [14]: 1.45
- Drug uptake (Liver [15]): 0.62 % ID/g
Structure (SMILES): CC(C)(C)n1ncc(OCc2ccc(CCCCF)cc2)c(Cl)c1=O
- IC50 [10]: 15 nM

- Drug uptake (Liver [1]): 1.7 % ID/g
- Activity [2]: 5.4
- Activity [3]: 2
- Drug uptake (Femur [4]): 0.76 % ID/g
- Drug uptake (Blood [5]): 0.07 % ID/g
- Kp at 0.5 h [6]: 9.27
- Drug uptake (Femur [7]): 0.65 % ID/g
- Drug uptake (Lung [8]): 0.24 % ID/g
- Drug uptake (Lung [9]): 0.08 % ID/g
- Drug uptake (Blood [11]): 0.15 % ID/g
- Drug uptake (Heart [12]): 1.31 % ID/g
- Drug uptake (Heart [13]): 0.86 % ID/g
- Activity [14]: 0.77
- Drug uptake (Liver [15]): 0.55 % ID/g
Structure (SMILES): CC(C)(C)n1ncc(OCc2ccc(OCCCF)cc2)c(Cl)c1=O
- IC50 [10]: 47 nM

Structure (SMILES): CC(C)(C)n1ncc(OCc2ccccc2)c(Cl)c1=O
- IC50 [10]: 850 nM

- Drug uptake (Liver [1]): 1.27 % ID/g
- Activity [2]: 12.49
- Activity [3]: 1.98
- Drug uptake (Femur [4]): 2.38 % ID/g
- Kp at 0.5 h [6]: 20.8
- Drug uptake (Femur [7]): 1.14 % ID/g
- Drug uptake (Lung [8]): 0.18 % ID/g
- Drug uptake (Lung [9]): 0.14 % ID/g
- Drug uptake (Blood [11]): 0.11 % ID/g
- Drug uptake (Heart [12]): 2.25 % ID/g
- Drug uptake (Heart [13]): 2.14 % ID/g
- Activity [14]: 1.78
- Drug uptake (Liver [15]): 0.63 % ID/g
Structure (SMILES): CC(F)CCc1ccc(COc2cnn(C(C)(C)C)c(=O)c2Cl)cc1 (stereo not drawn)
- IC50 [10]: 10 nM

- Drug uptake (Liver [1]): 0.44 % ID/g
- Activity [2]: 11.41
- Activity [3]: 0.4
- Drug uptake (Femur [4]): 3.91 % ID/g
- Drug uptake (Blood [5]): 0.04 % ID/g
- Kp at 0.5 h [6]: 13.2
- Drug uptake (Femur [7]): 2.91 % ID/g
- Drug uptake (Lung [8]): 0.1 % ID/g
- Drug uptake (Lung [9]): 0.06 % ID/g
- Drug uptake (Blood [11]): 0.09 % ID/g
- Drug uptake (Heart [12]): 1.15 % ID/g
- Drug uptake (Heart [13]): 1.14 % ID/g
- Activity [14]: 2.62
- Drug uptake (Liver [15]): 0.4 % ID/g
Structure (SMILES): CC(F)COc1ccc(COc2cnn(C(C)(C)C)c(=O)c2Cl)cc1 (stereo not drawn)
- IC50 [10]: 8 nM

Structure (SMILES): Cc1c(SCc2ccc(CCCC[18F])cc2)oc2ccccc2c1=O
- IC50 [10]: 9 nM

Structure (SMILES): [18F]CCCCc1ccc(CCOc2ncnc3ccccc23)cc1
- IC50 [10]: 11 nM

Structure (SMILES): CC(C)(C)c1ccc(CCOc2cnn(C(C)(C)C)c(=O)c2Cl)cc1
- IC50 [10]: 711 nM

Structure (SMILES): Cc1c(SCc2ccc(C(C)(C)C)cc2)cnn(C(C)(C)C)c1=O
- IC50 [10]: 21 nM

Structure (SMILES): CC(C)(C)n1ncc(OCc2ccc3ncccc3c2)c(Cl)c1=O
- IC50 [10]: 221 nM

Structure (SMILES): C=C(C)[C@H]1Cc2c(ccc3c2O[C@@H]2COc4cc(OC)c(OC)cc4[C@@H]2C3=O)O1 [ROTENONE]
- IC50 [10]: 16 nM

Structure (SMILES): CC(C)(C)c1ccc(CSc2cnn(C(C)(C)C)c(=O)c2CF)cc1
- IC50 [10]: 250 nM

Structure (SMILES): CC(C)(C)c1ccc(COc2cnn(C(C)(C)C)c(=O)c2Cl)cc1
- IC50 [10]: 64 nM

Structure (SMILES): CC(C)(C)n1ncc(OCc2ccc3ccccc3c2)c(Cl)c1=O
- IC50 [10]: 60 nM

Structure (SMILES): CCCCc1ccc(COc2cnn(C(C)(C)C)c(=O)c2Cl)cc1
- IC50 [10]: 17 nM

Structure (SMILES): CC(C)(C)n1ncc(OCc2ccc(-c3ccccc3)cc2)c(Cl)c1=O
- IC50 [10]: 31 nM

Structure (SMILES): CC(C)(C)c1ccc(CSc2cnn(C(C)(C)C)c(=O)c2F)cc1
- IC50 [10]: 279 nM

Structure (SMILES): Cc1c(SCc2ccc(C(C)(C)C)cc2)oc2ccccc2c1=O
- IC50 [10]: 52 nM

Structure (SMILES): CC(C)(C)c1ccc(CSc2cnn(C(C)(C)C)c(=O)c2Cl)cc1 [PYRIDABEN]
- IC50 [10]: 8 nM
